Reference: ChEMBL document CHEMBL1649557 (Antimicrob Agents Chemother, 2009)
Converted amounts (≈) assume the structure as drawn.

Tests used:
[1] = system: Staphylococcus aureus; test: Antibacterial activity against methicillin-susceptible Staphylococcus aureus using 5x10^5 CFU/ml standard inoculum assessed as bacterial growth inhibition at 2 ug/ml; assay type: functional; set-up: scale not given: the % may be the effect or the level left
In short: (§1)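 98 MSSA clinical isolates from skin/soft tissue infection, hospital-acquired pneumonia, endocarditis and haemodialysis bacteraemia; testers were blinded to clinical data. Broth microdilution in cation-adjusted Mueller-Hinton II broth per CLSI, with inocula of ~5×10^4, 5×10^5, 5×10^6 or 5×10^7 CFU/ml. Inocula were set by optical density and spot-checked by CFU counts. Plates were read at 24 h. Values are the percentage of strains inhibited at each concentration.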

[2] = system: Staphylococcus aureus; test: Antibacterial activity against methicillin-susceptible Staphylococcus aureus using 5x10^4 CFU/ml low inoculum assessed as bacterial growth inhibition at 16 ug/ml; assay type: functional; set-up: scale not given: the % may be the effect or the level left; in short: as §1
[3] = system: Staphylococcus aureus; test: Antibacterial activity against methicillin-susceptible Staphylococcus aureus using 5x10^4 CFU/ml low inoculum assessed as bacterial growth inhibition at 8 ug/ml; assay type: functional; set-up: scale not given: the % may be the effect or the level left; in short: as §1
[4] = system: Staphylococcus aureus; test: Antibacterial activity against methicillin-susceptible Staphylococcus aureus using 5x10^7 CFU/ml high inoculum assessed as bacterial growth inhibition at >= 128 ug/ml; assay type: functional; set-up: scale not given: the % may be the effect or the level left; in short: as §1
[5] = system: Staphylococcus aureus; test: Antibacterial activity against methicillin-susceptible Staphylococcus aureus using 5x10^7 CFU/ml high inoculum assessed as bacterial growth inhibition at 32 ug/ml; assay type: functional; set-up: scale not given: the % may be the effect or the level left; in short: as §1
[6] = system: Staphylococcus aureus; test: Antibacterial activity against methicillin-susceptible Staphylococcus aureus using 5x10^6 CFU/ml intermediate inoculum assessed as bacterial growth inhibition at >= 128 ug/ml; assay type: functional; set-up: scale not given: the % may be the effect or the level left; in short: as §1
[7] = system: Staphylococcus aureus; test: Antibacterial activity against methicillin-susceptible Staphylococcus aureus using 5x10^5 CFU/ml standard inoculum assessed as bacterial growth inhibition at 64 ug/ml; assay type: functional; set-up: scale not given: the % may be the effect or the level left; in short: as §1
[8] = system: Staphylococcus aureus; test: Antibacterial activity against methicillin-susceptible Staphylococcus aureus using 5x10^7 CFU/ml high inoculum assessed as bacterial growth inhibition at 16 ug/ml; assay type: functional; set-up: scale not given: the % may be the effect or the level left; in short: as §1
[9] = Drug level in human serum at 1 g, iv after 4 hrs; assay type: ADME, organism-based; settings: read-out: Drug uptake
[10] = system: Staphylococcus aureus; test: Antibacterial activity against methicillin-susceptible Staphylococcus aureus using 5x10^7 CFU/ml high inoculum assessed as bacterial growth inhibition at <= […] ug/ml; assay type: functional; set-up: scale not given: the % may be the effect or the level left
[11] = system: Staphylococcus aureus; test: Antibacterial activity against methicillin-susceptible Staphylococcus aureus using 5x10^6 CFU/ml intermediate inoculum assessed as bacterial growth inhibition at 32 ug/ml; assay type: functional; set-up: scale not given: the % may be the effect or the level left; in short: as §1
[12] = system: Staphylococcus aureus; test: Antibacterial activity against methicillin-susceptible Staphylococcus aureus using 5x10^7 CFU/ml high inoculum assessed as bacterial growth inhibition at 64 ug/ml; assay type: functional; set-up: scale not given: the % may be the effect or the level left; in short: as §1
[13] = system: Staphylococcus aureus; test: Antibacterial activity against methicillin-susceptible Staphylococcus aureus using 5x10^4 CFU/ml low inoculum assessed as bacterial growth inhibition at 64 ug/ml; assay type: functional; set-up: scale not given: the % may be the effect or the level left; in short: as §1
[14] = system: Staphylococcus aureus; test: Antibacterial activity against methicillin-susceptible Staphylococcus aureus using 5x10^5 CFU/ml standard inoculum assessed as bacterial growth inhibition at 8 ug/ml; assay type: functional; set-up: scale not given: the % may be the effect or the level left; in short: as §1
[15] = system: Staphylococcus aureus; test: Antibacterial activity against methicillin-susceptible Staphylococcus aureus using 5x10^4 CFU/ml low inoculum assessed as bacterial growth inhibition at >= 128 ug/ml; assay type: functional; set-up: scale not given: the % may be the effect or the level left; in short: as §1
[16] = Drug level in bone of methicillin-susceptible Staphylococcus aureus infected human after 60 mins; assay type: ADME, tissue-based, Bone element; settings: read-out: Drug uptake
[17] = system: Staphylococcus aureus; test: Antibacterial activity against methicillin-susceptible Staphylococcus aureus using 5x10^7 CFU/ml high inoculum assessed as bacterial growth inhibition at 4 ug/ml; assay type: functional; set-up: scale not given: the % may be the effect or the level left; in short: as §1
[18] = system: Staphylococcus aureus; test: Antibacterial activity against methicillin-susceptible Staphylococcus aureus using 5x10^6 CFU/ml intermediate inoculum assessed as bacterial growth inhibition at 64 ug/ml; assay type: functional; set-up: scale not given: the % may be the effect or the level left; in short: as §1
[19] = system: Staphylococcus aureus; test: Antibacterial activity against methicillin-susceptible Staphylococcus aureus using 5x10^7 CFU/ml high inoculum assessed as bacterial growth inhibition at 2 ug/ml; assay type: functional; set-up: scale not given: the % may be the effect or the level left; in short: as §1
[20] = system: Staphylococcus aureus; test: Antibacterial activity against methicillin-susceptible Staphylococcus aureus using 5x10^5 CFU/ml standard inoculum assessed as bacterial growth inhibition at 4 ug/ml; assay type: functional; set-up: scale not given: the % may be the effect or the level left; in short: as §1
[21] = system: Staphylococcus aureus; test: Antibacterial activity against methicillin-susceptible Staphylococcus aureus using 5x10^6 CFU/ml intermediate inoculum assessed as bacterial growth inhibition at <= […] ug/ml; assay type: functional; set-up: scale not given: the % may be the effect or the level left
[22] = system: Staphylococcus aureus; test: Antibacterial activity against methicillin-susceptible Staphylococcus aureus using 5x10^4 CFU/ml low inoculum assessed as bacterial growth inhibition at <= […] ug/ml; assay type: functional; set-up: scale not given: the % may be the effect or the level left
[23] = system: Staphylococcus aureus; test: Antibacterial activity against methicillin-susceptible Staphylococcus aureus using 5x10^5 CFU/ml standard inoculum assessed as bacterial growth inhibition at <= […] ug/ml; assay type: functional; set-up: scale not given: the % may be the effect or the level left
[24] = system: Staphylococcus aureus; test: Antibacterial activity against methicillin-susceptible Staphylococcus aureus using 5x10^4 CFU/ml low inoculum assessed as bacterial growth inhibition at 32 ug/ml; assay type: functional; set-up: scale not given: the % may be the effect or the level left; in short: as §1
[25] = system: Staphylococcus aureus; test: Antibacterial activity against methicillin-susceptible Staphylococcus aureus using 5x10^7 CFU/ml high inoculum assessed as bacterial growth inhibition at 8 ug/ml; assay type: functional; set-up: scale not given: the % may be the effect or the level left; in short: as §1
[26] = system: Staphylococcus aureus; test: Antibacterial activity against methicillin-susceptible Staphylococcus aureus using 5x10^4 CFU/ml low inoculum assessed as bacterial growth inhibition at 4 ug/ml; assay type: functional; set-up: scale not given: the % may be the effect or the level left; in short: as §1
[27] = system: Staphylococcus aureus; test: Antibacterial activity against methicillin-susceptible Staphylococcus aureus using 5x10^5 CFU/ml standard inoculum assessed as bacterial growth inhibition at >= 128 ug/ml; assay type: functional; set-up: scale not given: the % may be the effect or the level left; in short: as §1
[28] = system: Staphylococcus aureus; test: Antibacterial activity against methicillin-susceptible Staphylococcus aureus using 5x10^6 CFU/ml intermediate inoculum assessed as bacterial growth inhibition at 8 ug/ml; assay type: functional; set-up: scale not given: the % may be the effect or the level left; in short: as §1
[29] = system: Staphylococcus aureus; test: Antibacterial activity against methicillin-susceptible Staphylococcus aureus using 5x10^5 CFU/ml standard inoculum assessed as bacterial growth inhibition at 16 ug/ml; assay type: functional; set-up: scale not given: the % may be the effect or the level left; in short: as §1
[30] = system: Staphylococcus aureus; test: Antibacterial activity against methicillin-susceptible Staphylococcus aureus using 5x10^5 CFU/ml standard inoculum assessed as bacterial growth inhibition at 32 ug/ml; assay type: functional; set-up: scale not given: the % may be the effect or the level left; in short: as §1
[31] = system: Staphylococcus aureus; test: Antibacterial activity against methicillin-susceptible Staphylococcus aureus using 5x10^6 CFU/ml intermediate inoculum assessed as bacterial growth inhibition at 4 ug/ml; assay type: functional; set-up: scale not given: the % may be the effect or the level left; in short: as §1
[32] = system: Staphylococcus aureus; test: Antibacterial activity against methicillin-susceptible Staphylococcus aureus using 5x10^6 CFU/ml intermediate inoculum assessed as bacterial growth inhibition at 16 ug/ml; assay type: functional; set-up: scale not given: the % may be the effect or the level left; in short: as §1
[33] = system: Staphylococcus aureus; test: Antibacterial activity against methicillin-susceptible Staphylococcus aureus using 5x10^6 CFU/ml intermediate inoculum assessed as bacterial growth inhibition at 2 ug/ml; assay type: functional; set-up: scale not given: the % may be the effect or the level left; in short: as §1
[34] = system: Staphylococcus aureus; test: Antibacterial activity against methicillin-susceptible Staphylococcus aureus using 5x10^4 CFU/ml low inoculum assessed as bacterial growth inhibition at 2 ug/ml; assay type: functional; set-up: scale not given: the % may be the effect or the level left; in short: as §1
[35] = system: Staphylococcus aureus; test: Antibacterial activity against methicillin-susceptible and beta-lactamase-negative Staphylococcus aureus ATCC 25923 using 5x10^7 CFU/ml high inoculum after 24 hrs by CLSI broth microdilution method; assay type: functional; settings: ATCC 25923, 24 h
[36] = system: Staphylococcus aureus; test: Antibacterial activity against methicillin-susceptible and beta-lactamase-producing Staphylococcus aureus Type C using 5x10^5 CFU/ml standard inoculum after 24 hrs by CLSI broth microdilution method; assay type: functional
[37] = system: Staphylococcus aureus; test: Antibacterial activity against methicillin-susceptible and beta-lactamase-producing Staphylococcus aureus Type C using 5x10^7 CFU/ml high inoculum after 24 hrs by CLSI broth microdilution method; assay type: functional
[38] = system: Staphylococcus aureus; test: Antibacterial activity against methicillin-susceptible and beta-lactamase-producing Staphylococcus aureus Type B using 5x10^5 CFU/ml standard inoculum after 24 hrs by CLSI broth microdilution method; assay type: functional
[39] = system: Staphylococcus aureus; test: Antibacterial activity against methicillin-susceptible and beta-lactamase-producing Staphylococcus aureus Type A TX01117 using 5x10^7 CFU/ml high inoculum after 24 hrs by CLSI broth microdilution method; assay type: functional; settings: Type A TX01117, 24 h
[40] = system: Staphylococcus aureus; test: Antibacterial activity against methicillin-susceptible and beta-lactamase-negative Staphylococcus aureus using 5x10^5 CFU/ml standard inoculum after 24 hrs by CLSI broth microdilution method
[41] = system: Staphylococcus aureus; test: Antibacterial activity against methicillin-susceptible and beta-lactamase-producing Staphylococcus aureus Type B using 5x10^7 CFU/ml high inoculum after 24 hrs by CLSI broth microdilution method; assay type: functional
[42] = system: Staphylococcus aureus; test: Antibacterial activity against methicillin-susceptible and beta-lactamase-negative Staphylococcus aureus ATCC 25923 using 5x10^5 CFU/ml standard inoculum after 24 hrs by CLSI broth microdilution method; assay type: functional; settings: ATCC 25923, 24 h
[43] = system: Staphylococcus aureus; test: Antibacterial activity against methicillin-susceptible and beta-lactamase-producing Staphylococcus aureus Type A TX01117 using 5x10^5 CFU/ml standard inoculum after 24 hrs by CLSI broth microdilution method; assay type: functional; settings: Type A TX01117, 24 h

`Cc1nnc(SCC2=C(C(=O)O)N3C(=O)[C@@H](NC(=O)Cn4cnnn4)[C@H]3SC2)s1` [CEFAZOLIN] gave an Activity [1] of 5%, an Activity [2] of 0% and an Activity [3] of 0%. The Activity [4] was 2%, the Activity [5] was 9% and the Activity [6] was 0%. It also gave an Activity [7] of 0%, an Activity [8] of 5% and a concentration at 4 h [9] of 17 µg/mL. The Activity [10] was 23%, the Activity [11] was 1% and the Activity [12] was 3%. For the same compound, the Activity [13] was 0%, the Activity [14] was 0% and the Activity [15] was 0%. The concentration at 1 h [16] was 6.9 µg/mL, the Activity [17] was 20% and the Activity [18] was 3%. For the same compound, the Activity [19] was 12%, the Activity [20] was 6% and the Activity [21] was 33%. The Activity [22] was 100%, the Activity [23] was 89% and the Activity [24] was 0%. It also gave an Activity [25] of 24%, an Activity [26] of 0% and an Activity [27] of 0%. The Activity [28] was 2%, the Activity [29] was 0% and the Activity [30] was 0%. The Activity [31] was 8%, the Activity [32] was 2% and the Activity [33] was 50%. The Activity [34] was 0%.
`Cn1nnnc1SCC1=C(C(=O)O)N2C(=O)[C@@H](NC(=O)[C@H](O)c3ccccc3)[C@H]2SC1` [CEFAMANDOLE] showed an MIC [35] of 0.4 mg/L (≈ 0.865 µM), an MIC50 [35] of 1 mg/L (≈ 2.16 µM) and an MIC90 [35] of 1 mg/L (≈ 2.16 µM). It also gave an MIC50 [36] of 2 mg/L (≈ 4.32 µM), an MIC90 [36] of 4 mg/L (≈ 8.65 µM) and an MIC [37] of 32 mg/L (≈ 69.2 µM). The MIC50 [37] was 16 mg/L (≈ 34.6 µM), the MIC90 [37] was 32 mg/L (≈ 69.2 µM) and the MIC [38] was 1.3 mg/L (≈ 2.81 µM). The MIC50 [38] was 1 mg/L (≈ 2.16 µM), the MIC90 [38] was 4 mg/L (≈ 8.65 µM) and the MIC [39] was 8 mg/L (≈ 17.3 µM). For the same compound, the MIC50 [39] was 4 mg/L (≈ 8.65 µM), the MIC90 [39] was 32 mg/L (≈ 69.2 µM) and the MIC50 [40] was 1 mg/L (≈ 2.16 µM). For the same compound, the MIC [41] was 13.6 mg/L (≈ 29.4 µM), the MIC50 [41] was 8 mg/L (≈ 17.3 µM) and the MIC90 [41] was 64 mg/L (≈ 138 µM). It also gave an MIC [42] of 0.6 mg/L (≈ 1.3 µM), an MIC90 [42] of 1 mg/L (≈ 2.16 µM) and an MIC [43] of 0.5 mg/L (≈ 1.08 µM). For the same compound, the MIC50 [43] was 1 mg/L (≈ 2.16 µM) and the MIC90 [43] was 2 mg/L (≈ 4.32 µM).
